In data set [1] the test system is L. infantum promastigotes. In words: Anti-L. infantum promastigotes drug test. Conditions: 48 h; for parasite-killing effect on promastigotes: data not shown. Format: cell-based, Leishmania infantum. The procedure, abridged: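 Promastigotes from a 4-day culture, 1 × 10^5/well, exposed to increasing concentrations for 48 h at 26 °C. Amphotericin B 0.25 μM as positive control. Cells lysed (1% Triton X-100, 2.9% sodium citrate), then 5 mM p-nitrophenyl phosphate added for 2 h at 37 °C. Stopped with 1 N NaOH and read at OD 405 nm. Inhibition calculated versus untreated controls.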

For data set [2], the system named is T. cruzi intracellular amastigotes. In words: Drug test on intracellular amastigotes of T. cruzi. The format is cell-based, Trypanosoma cruzi. Conditions: 72 h; for antitrypanosomal activity on T. cruzi: data not shown; for inhibition of T. cruzi amastigote numbers (highest reduction): concentration not given; for IC50: Trypanosoma cruzi, Vero. Summed up:
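Gamma-irradiated (2200 rad) Vero cells, 3.6 × 10^4/well, plated overnight at 37 °C, 5% CO2. […] Serial dilutions added for 72 h, in quadruplicate, with benznidazole 2 μM as control. Fluorescence read at Ex 544/Em 612 nm. Inhibition versus infected untreated wells; IC50 from sigmoidal variable-slope fit.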

For data set [3], the system named is T. brucei brucei 427 strain, bloodstream stage. As to the kind of experiment: Screening of drugs against T. brucei. The format is cell-based, Trypanosoma brucei brucei. Conditions: for IC50: Trypanosoma brucei. Summed up: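 Strain 427 bloodstream forms in HMI-9 were pelleted (900 g, 10 min) and seeded at 5 × 10^5/well in warm medium with serial dilutions, in triplicate. Suramin 100 μM as positive control. After 24 h, Alamar Blue added and incubated 4 h at 37 °C. Fluorescence read at Ex 530/Em 590 nm. Inhibition versus untreated; IC50 from sigmoidal variable-slope fit.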

In data set [4] the test system is L. infantum intra-macrophage amastigotes. In words: Drug test on L. infantum intra-macrophage amastigotes. The format is cell-based, Leishmania infantum. The note with it: for decrease of number of intracellular amastigotes / reduction of percentage of infected macrophages: highest non-cytotoxic dose; for IC50: Leishmania infantum, U-937, 48 h, read-out: IC50 (parasite-killing activity, L. infantum intracellular amastigotes). The procedure, abridged: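 U937 cells were PMA-differentiated (50 nM, 48 h) and infected with 6-day metacyclic promastigotes at 10:1 for 24 h, then washed. Infected cells (5 × 10^4) were treated for 48 h in chamber slides, in duplicate, at concentrations non-toxic to macrophages (MTT, 48 h). Meglumine antimoniate 273 μM as control. Methanol-fixed, Giemsa-stained; 200 cells counted for infected macrophages and amastigotes.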

The subject of data set [5] is T. brucei. Conditions: read-out: IC50 T. brucei; different T. brucei strain; ref Barquilla et al., 2008; cited from earlier work.
Data set [6] has as its system P. falciparum 3D7 intraerythrocytic stage. In words: P. falciparum growth inhibition assay. The format is cell-based, Plasmodium falciparum. Conditions: for IC50: 3D7, 48 h, read-out: IC50 P. falciparum. Summed up:
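Sorbitol-synchronized 3D7 rings in RBCs at 3% hematocrit, 0.8% parasitemia. Exposed 48 h at 37 °C (5% CO2, 2% O2, 93% N2), in triplicate. Chloroquine 80 nM as reference. Parasitemia measured by flow cytometry after SYTO 11 staining, with uninfected and untreated infected controls. Values standardized to chloroquine; inhibition versus untreated; IC50 from sigmoidal variable-slope fit.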

Data set [7] relates to T. cruzi epimastigotes. The note with it: read-out: IC50 T. cruzi epimastigotes; ref Turrens, 1986; cited from earlier work.
The subject of data set [8] is L. mexicana promastigotes. Conditions: concentrations as high as 0.5 mM; ref Turrens and Cazzulo, 1987; cited from earlier work.
In data set [9] the test system is BS forms of T.brucei. The note with it: read-out: IC50 BS forms of T.brucei; ref Chambers et al., 2008; cited from earlier work.
For data set [10] the following is noted: ref Schaefer et al., 2012; cited from earlier work.
For data set [11] the following is noted: ref Barnard et al., 1993; cited from earlier work.
For data set [12], the system named is T. brucei. Conditions: ref Barnard et al., 1993; cited from earlier work.
Setting [13] is: 24 h, read-out: IC50 T. brucei Bloodstream stage.
Setting [14] is: read-out: IC50 T. cruzi amastigotes.
The mark [15] stands for this setting: read-out: IC50 T. cruzi intracelular amastigotes.
Setting [16] is: 24 h, read-out: IC50 T. brucei brucei.

These results are taken from publication PMC7452664 (International Journal for Parasitology: Drugs and Drug …, 2020).

Molecules are shown by their SMILES. Entries after “also recorded” stand apart in the source; their conditions may differ. Like-named read-outs stand apart in the source and are kept apart here. Where only a bound is given, the exact number is not on record here.

The term IC50 denotes the midpoint of a concentration-inhibition curve. For the molecule `CO[C@H]1C[C@@H]2CC[C@@H](C)[C@@](O)(O2)C(=O)C(=O)N2CCCC[C@H]2C(=O)O[C@H]([C@H](C)C[C@@H]2CC[C@@H](O)[C@H](OC)C2)CC(=O)[C@H](C)/C=C(\C)[C@@H](O)[C@@H](OC)C(=O)[C@H](C)C[C@H](C)/C=C/C=C/C=C/1C` [SIR, sirolimus], the “effect on L. infantum promastigote survival” value in [1] is reported as “did not detectably impair”. Moreover, the “antitrypanosomal activity on T. cruzi” value in data set [2] is “did not show consistent antitrypanosomal activity; also recorded: did not affect the viability”. Further, in [3] (24 h), the “concentration achieving complete clearance of cultured T. brucei brucei” value was determined as 6.85 µM. Further, the half-maximal inhibitory concentration (IC50) in data set [3] (setting [13]) is 2.14 µM; in data set [5] it was 0.152 µM; in [6] (Plasmodium falciparum) it was about 2.5 µM. The “effect on parasite burden and infected macrophages” value in [4] (10 μM, data not shown) is “modest increase of the parasite burden and number of infected macrophages”. The “anti-parasitic effect on L. infantum intra-macrophage amastigotes” value in [4] (48 h, data not shown) is on record as “did not show any parasiticidal effect; also recorded: increase of parasite load”. The “P. falciparum growth inhibition” value in data set [6] (48 h) was “growth inhibition values close to those obtained by CQ”.

Turning to `O=C(O)c1nn(Cc2ccc(Cl)cc2Cl)c2ccccc12` [LND, lonidamine], the “effect on L. infantum promastigote survival” value in data set [1] was “did not detectably impair; also recorded: no effect was detected”. In addition, the IC50 was 80 µM in data set [7]; 82.4 µM in [2] (setting [14]); 82.4 µM in data set [2] (setting [15]); 26.8 µM in [3] (setting [13]); 26.8 µM in data set [3] (setting [16]); 50 µM in data set [9]. Further, in data set [6] (Plasmodium falciparum), the IC50 was determined as 209 µM. In data set [2], the “inhibition of T. cruzi amastigote numbers (highest reduction)” value turned out to be 99.4%. Moreover, the “parasite-killing activity on T. brucei” value in [3] (24 h, concentration not given) is given as 97.7%. Also, the “effect on L. mexicana promastigotes” value in data set [8] was “only a leishmaniostatic effect was observed”. The “concentration of peak antimalarial activity” value in data set [6] (48 h) was 300 µM.

As to `O=C(O)C(=O)CBr` [3BP, 3-bromopyruvic acid], in [1] (37 μM), the “parasite-killing effect on promastigotes” value is “slight parasite-killing effect”. In addition, the “antitrypanosomal activity on T. cruzi” value in data set [2] is reported as “did not show consistent antitrypanosomal activity; also recorded: no efficacy”. Besides, the “parasite-killing activity on T. brucei” value in [3] (24 h, concentration not given) is listed as 93.2%. The IC50 in data set [3] (setting [13]) was found to be 76.6 µM; in data set [3] (setting [16]), 76.6 µM; in [4] it was 24.9 µM. Besides, in data set [10], the “safety in rodents” value is given as “apparently being safe in rodents, where only a reduction in body weight was recorded”. For the same molecule, in data set [11], the “toxicity in humans” value was “toxicity in humans”. Moreover, the “concentration inhibiting motility and growth of T. brucei” value in data set [12] was 13.4 µM. Besides, the “decrease of number of intracellular amastigotes” value in [4] (75 μM, 48 h) is given as 78.3%. Besides, the “reduction of percentage of infected macrophages” value in data set [4] (75 μM, 48 h) worked out at 48.4%. Moreover, the “P. falciparum growth inhibition” value in data set [6] (48 h) is “slight effect on parasite growth inhibition; also recorded: no efficacy”.

Consider `O=C(O)C(Cl)Cl` [DCA, dichloroacetic acid], for which, in [1], the “effect on L. infantum promastigote survival” value is reported as “did not detectably impair”. Also, the IC50 in data set [2] (setting [14]) amounted to 25800 µM; in data set [2] (setting [15]), 25800 ± 59 µM; in data set [3] (setting [13]), 1240 µM; in data set [4], 632 µM. Besides, the “inhibition of T. cruzi amastigotes, highest value” in [2] (high concentrations (up to 100 mM)) is listed as 74.1%. Besides, the “concentration achieving complete clearance of cultured T. brucei brucei” value in data set [3] (24 h) amounted to 12500 µM. Besides, the “decrease of number of intracellular amastigotes” value in [4] (25 mM, 48 h) came out at 90.7%. Moreover, in data set [4] (25 mM, 48 h), the “reduction of percentage of infected macrophages” value amounted to 74.4%. The “P. falciparum growth inhibition” value in data set [6] (48 h) is “growth inhibition values close to those obtained by CQ”.

As to `O=CC[C@@H](O)[C@H](O)[C@H](O)CO` [2DG, 2-deoxy-D-glucose], the “parasite-killing effect on promastigotes” value in data set [1] (0.2 mM) was “slight parasite-killing effect”. The “inhibition of T. cruzi amastigote numbers (highest reduction)” value in data set [2] came to 89.3%. In addition, the IC50 in [2] (setting [15]) is 7270 ± 0.47 µM. In addition, in [3] (24 h), the “parasite-killing activity on T. brucei” value is “No parasite-killing activity was detected”. Moreover, in data set [6] (48 h), the “P. falciparum growth inhibition” value is given as “growth inhibition values close to those obtained by CQ”.

In the case of `CN(C)C(=N)N=C(N)N` [MET, metformin], in [1], the “effect on L. infantum promastigote survival” value is “did not detectably impair”. The figures for the 50% inhibitory concentration (IC50) in data set [2] (setting [14]), in data set [2] (setting [15]) and in data set [3] (setting [13]) were 18500 µM, 18500 ± 18 µM and 17300 ± 15 µM, respectively. In addition, the “parasite elimination, T. brucei” value in data set [3] (20 mM, 24 h) was determined as 57%. Moreover, the “P. falciparum growth inhibition” value in [6] (48 h) was “growth inhibition values close to those obtained by CQ”.

In general, inhibition refers to the drop in the measured response relative to a control, in per cent. Regarding `CCN(CC)CCCC(C)Nc1ccnc2cc(Cl)ccc12` (stereo not drawn) [CQ, chloroquine], the inhibition at 0.08 µM in [6] (Plasmodium falciparum, 3D7, read-out: parasite growth inhibition) is over 90%.

`C[C@@H]1[C@H](O)[C@@H](C)/C=C/C=C/C=C/C=C/C=C/C=C/C=C/[C@H](O[C@@H]2O[C@H](C)[C@@H](O)[C@H](N)[C@@H]2O)C[C@@H]2O[C@](O)(C[C@@H](O)C[C@@H](O)[C@H](O)CC[C@@H](O)C[C@@H](O)CC(=O)O[C@H]1C)C[C@H](O)[C@H]2C(=O)O` [AmB, amphotericyn B]: the “survival rate of L. infantum promastigotes” value in data set [1] (0.25 μM) is 36%.

`Cc1ccc(C(=O)Nc2ccc(S(=O)(=O)O)c3cc(S(=O)(=O)O)cc(S(=O)(=O)O)c23)cc1NC(=O)c1cccc(NC(=O)Nc2cccc(C(=O)Nc3cc(C(=O)Nc4ccc(S(=O)(=O)O)c5cc(S(=O)(=O)O)cc(S(=O)(=O)O)c45)ccc3C)c2)c1` [SUR, suramin]: in data set [3] (100 μM, control drug), the “parasite clearance, T. brucei” value is recorded as 96%.
